“And” between values parts separate entries of the source, which are not always exact repeats. Equal values may be shown once.
Tested on: U2OS
Assay: Multiplex assay against U2OS
Assay type: toxicity, cell-based
Settings: human
Summary of the method: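 Live cells carried four stains from seeding: Hoechst33342, BioTracker Green Microtubule Cytoskeleton Dye, MitoTracker Red and Annexin V Alexa Fluor 680. They were imaged on a CQ1 microscope at 37°C and 5% CO2 after compound addition. Using CellPathfinder machine-learning gating, cells were split into Hoechst high-intensity objects or normal cells, normal cells into healthy, pyknosed or fragmented nuclei, and pyknosed cells into mitotic or apoptotic; tubulin, mitochondrial-mass and membrane-permeability phenotypes are per cents of healthy-nucleus cells.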

[1] = 12 h, 1 µM, compound concentration 1 uM
[2] = 12 h, 10 µM, compound concentration 10 uM
[3] = 24 h, 1 µM, compound concentration 1 uM
[4] = 24 h, 10 µM, compound concentration 10 uM
[5] = 48 h, 1 µM, compound concentration 1 uM
[6] = 48 h, 10 µM, compound concentration 10 uM

`CN1CCN(c2ccc(Nc3c4ccccc4nc4ccccc34)cc2)CC1.Cl.Cl.O` was tested, and the “Population Apoptotic (%)” value [1] was 100% and 87%, the “Population Fragmented Nuclei (%)” value [1] was 25% and 23% and the “Population Healthy Nuclei (%)” value [1] was 65% and 69%. The “Population Hoechst High Intensity Objects (%)” value [1] was 0%, the “Population Membrane Permeable-Phenotype (%)” value [1] was 19% and 14% and the “Population Mitochondria Different-Phenotype (%)” value [1] was 7% and 13%. The “Population Mitotic Cells (%)” value [1] was 0% and 12%, the “Population Normal (%)” value [1] was 99% and 100% and the “Population Pyknosed Nuclei (%)” value [1] was 8% and 7%. The “Population Tubulin-Different-Phenotype (%)” value [1] was 17% and 13%, the “Total Cell Count” value [1] was 193 and 107 and the “Population Apoptotic (%)” value [2] was 93% and 100%. The “Population Fragmented Nuclei (%)” value [2] was 54% and 62%, the “Population Healthy Nuclei (%)” value [2] was 38% and 31% and the “Population Hoechst High Intensity Objects (%)” value [2] was 0% and 2%. For the same compound, the “Population Membrane Permeable-Phenotype (%)” value [2] was 65% and 70%, the “Population Mitochondria Different-Phenotype (%)” value [2] was 95% and 100% and the “Population Mitotic Cells (%)” value [2] was 6% and 0%. The “Population Normal (%)” value [2] was 99% and 97%, the “Population Pyknosed Nuclei (%)” value [2] was 7% and 6% and the “Population Tubulin-Different-Phenotype (%)” value [2] was 82% and 85%. The “Total Cell Count” value [2] was 213 and 132, the “Population Apoptotic (%)” value [3] was 92% and 100% and the “Population Fragmented Nuclei (%)” value [3] was 28% and 29%. The “Population Healthy Nuclei (%)” value [3] was 64% and 60%, the “Population Hoechst High Intensity Objects (%)” value [3] was 1% and 4% and the “Population Membrane Permeable-Phenotype (%)” value [3] was 10% and 5%. For the same compound, the “Population Mitochondria Different-Phenotype (%)” value [3] was 6% and 12%, the “Population Mitotic Cells (%)” value [3] was 7% and 0% and the “Population Normal (%)” value [3] was 98% and 95%. The “Population Pyknosed Nuclei (%)” value [3] was 6% and 10%, the “Population Tubulin-Different-Phenotype (%)” value [3] was 7% and 6% and the “Total Cell Count” value [3] was 200 and 124. For the same compound, the “Population Apoptotic (%)” value [4] was 100% and 90%, the “Population Fragmented Nuclei (%)” value [4] was 46% and 69% and the “Population Healthy Nuclei (%)” value [4] was 42% and 23%. The “Population Hoechst High Intensity Objects (%)” value [4] was 4% and 10%, the “Population Membrane Permeable-Phenotype (%)” value [4] was 85% and 96% and the “Population Mitochondria Different-Phenotype (%)” value [4] was 96% and 100%. The “Population Mitotic Cells (%)” value [4] was 0% and 10%, the “Population Normal (%)” value [4] was 95% and 89% and the “Population Pyknosed Nuclei (%)” value [4] was 11% and 7%. For the same compound, the “Population Tubulin-Different-Phenotype (%)” value [4] was 90% and 100%, the “Total Cell Count” value [4] was 205 and 148 and the “Population Apoptotic (%)” value [5] was 87% and 100%. The “Population Fragmented Nuclei (%)” value [5] was 36% and 40%, the “Population Healthy Nuclei (%)” value [5] was 52% and 47% and the “Population Hoechst High Intensity Objects (%)” value [5] was 4% and 5%. The “Population Mitochondria Different-Phenotype (%)” value [5] was 4% and 7%, the “Population Mitotic Cells (%)” value [5] was 12% and 0% and the “Population Normal (%)” value [5] was 95% and 94%. For the same compound, the “Population Pyknosed Nuclei (%)” value [5] was 10% and 12%, the “Population Tubulin-Different-Phenotype (%)” value [5] was 3% and 9% and the “Total Cell Count” value [5] was 231 and 147. For the same compound, the “Population Apoptotic (%)” value [6] was 96% and 100%, the “Population Fragmented Nuclei (%)” value [6] was 53% and 76% and the “Population Healthy Nuclei (%)” value [6] was 30% and 19%. For the same compound, the “Population Hoechst High Intensity Objects (%)” value [6] was 18% and 15%, the “Population Membrane Permeable-Phenotype (%)” value [6] was 91% and 100% and the “Population Mitochondria Different-Phenotype (%)” value [6] was 90% and 96%. For the same compound, the “Population Mitotic Cells (%)” value [6] was 3% and 0%, the “Population Normal (%)” value [6] was 81% and 84% and the “Population Tubulin-Different-Phenotype (%)” value [6] was 93% and 100%. For the same compound, the “Total Cell Count” value [6] was 243 and 173.

For `CCCCCC(O)/C=C/[C@H]1C(=O)CC(O)C1C/C=C\CCCC(=O)O` (some centres undefined), the “Population Apoptotic (%)” value [1] was 60% and 88%, the “Population Fragmented Nuclei (%)” value [1] was 28% and 15% and the “Population Healthy Nuclei (%)” value [1] was 59% and 76%. For the same compound, the “Population Hoechst High Intensity Objects (%)” value [1] was 1% and 0%, the “Population Membrane Permeable-Phenotype (%)” value [1] was 5% and 8% and the “Population Mitochondria Different-Phenotype (%)” value [1] was 4% and 6%. For the same compound, the “Population Normal (%)” value [1] was 98% and 99%, the “Population Pyknosed Nuclei (%)” value [1] was 12% and 8% and the “Population Tubulin-Different-Phenotype (%)” value [1] was 4% and 8%. The “Total Cell Count” value [1] was 203 and 113, the “Population Apoptotic (%)” value [2] was 71% and 66% and the “Population Fragmented Nuclei (%)” value [2] was 23% and 16%. For the same compound, the “Population Healthy Nuclei (%)” value [2] was 69% and 73%, the “Population Hoechst High Intensity Objects (%)” value [2] was 2% and the “Population Membrane Permeable-Phenotype (%)” value [2] was 8% and 10%. The “Population Mitochondria Different-Phenotype (%)” value [2] was 3% and 2%, the “Population Mitotic Cells (%)” value [2] was 28% and 33% and the “Population Normal (%)” value [2] was 97%. For the same compound, the “Population Pyknosed Nuclei (%)” value [2] was 7% and 9%, the “Population Tubulin-Different-Phenotype (%)” value [2] was 5% and 4% and the “Total Cell Count” value [2] was 190 and 94. For the same compound, the “Population Apoptotic (%)” value [3] was 86% and 90%, the “Population Fragmented Nuclei (%)” value [3] was 27% and 16% and the “Population Healthy Nuclei (%)” value [3] was 63% and 74%. The “Population Hoechst High Intensity Objects (%)” value [3] was 2% and 0%, the “Population Membrane Permeable-Phenotype (%)” value [3] was 3% and 5% and the “Population Mitochondria Different-Phenotype (%)” value [3] was 0% and 7%. For the same compound, the “Population Mitotic Cells (%)” value [3] was 13% and 9%, the “Population Normal (%)” value [3] was 98% and 99% and the “Population Pyknosed Nuclei (%)” value [3] was 8%. For the same compound, the “Population Tubulin-Different-Phenotype (%)” value [3] was 1% and 4%, the “Total Cell Count” value [3] was 250 and 131 and the “Population Apoptotic (%)” value [4] was 100% and 90%. For the same compound, the “Population Fragmented Nuclei (%)” value [4] was 23% and 16%, the “Population Healthy Nuclei (%)” value [4] was 66% and 74% and the “Population Hoechst High Intensity Objects (%)” value [4] was 1% and 2%. The “Population Membrane Permeable-Phenotype (%)” value [4] was 6% and 5%, the “Population Mitochondria Different-Phenotype (%)” value [4] was 4% and 1% and the “Population Mitotic Cells (%)” value [4] was 0% and 10%. For the same compound, the “Population Normal (%)” value [4] was 98% and 97%, the “Population Pyknosed Nuclei (%)” value [4] was 9% and 8% and the “Population Tubulin-Different-Phenotype (%)” value [4] was 4% and 2%. For the same compound, the “Total Cell Count” value [4] was 216 and 118, the “Population Apoptotic (%)” value [5] was 89% and 100% and the “Population Fragmented Nuclei (%)” value [5] was 19% and 13%. For the same compound, the “Population Healthy Nuclei (%)” value [5] was 71% and 79%, the “Population Hoechst High Intensity Objects (%)” value [5] was 2% and the “Population Membrane Permeable-Phenotype (%)” value [5] was 4% and 5%. The “Population Mitochondria Different-Phenotype (%)” value [5] was 3% and 4%, the “Population Mitotic Cells (%)” value [5] was 10% and 0% and the “Population Normal (%)” value [5] was 97%. The “Population Pyknosed Nuclei (%)” value [5] was 8% and 7%, the “Population Tubulin-Different-Phenotype (%)” value [5] was 2% and 3% and the “Total Cell Count” value [5] was 334 and 189. For the same compound, the “Population Apoptotic (%)” value [6] was 89% and 100%, the “Population Fragmented Nuclei (%)” value [6] was 23% and 21% and the “Population Healthy Nuclei (%)” value [6] was 67% and 70%. The “Population Hoechst High Intensity Objects (%)” value [6] was 3% and 2%, the “Population Membrane Permeable-Phenotype (%)” value [6] was 6% and 7% and the “Population Mitochondria Different-Phenotype (%)” value [6] was 3%. The “Population Mitotic Cells (%)” value [6] was 10% and 0%, the “Population Normal (%)” value [6] was 96% and 97% and the “Population Pyknosed Nuclei (%)” value [6] was 9% and 7%. The “Population Tubulin-Different-Phenotype (%)” value [6] was 4% and 3% and the “Total Cell Count” value [6] was 302 and 161.
